What was measured:
[1] = Plasma clearance in rhesus monkey at 2 mg/kg, iv by LC/MS/MS analysis; type: ADME, organism-based, Macaca mulatta; parameters: dose 2 mg/kg, route intravenous
Outline: (§1)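 Fasted animals received an IV bolus in DMSO at 1.0 ml/kg for rats and 0.1 ml/kg for dogs and rhesus monkeys, at 2 mg/kg; n = 3 per species. Blood was drawn into EDTA tubes at set times, and plasma was separated by centrifugation and stored at −70°C. Drug was quantified by LC/MS/MS after protein precipitation.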

[2] = system: Hepatitis C virus; assay: Antiviral activity against Hepatitis C virus containing NS3/4a ps32 sequence by transient cell-base protease activity; type: functional, organism-based, Hepacivirus hominis
Outline: (§2)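 Transient cell-based phenotype assay of protease activity, using NS3/4A sequences cloned from plasma of HCV-infected patients. EC50s were determined.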

[3] = AUC (0-24 hrs) in dog at 5 mg/kg, po by LC/MS/MS analysis; type: ADME, organism-based, Canis lupus familiaris; parameters: time < 24 hr, dose 5 mg/kg, route oral; conditions: plasma
Outline: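 Dosed orally as a solution in polyethylene glycol 400 (2.0 ml/kg), with n = 3. EDTA plasma was centrifuged off and held at −70°C. Drug levels were determined by LC/MS/MS following protein precipitation.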

[4] = Plasma clearance in rat at 2 mg/kg, iv by LC/MS/MS analysis; type: ADME, organism-based; parameters: dose 2 mg/kg, route intravenous; outline: as §1
[5] = system: Hepatitis C virus; assay: Antiviral activity against Hepatitis C virus genotype 2a infected in […] cell by cell-based HCV replicon assay in presence of 10% fetal bovine serum; type: functional, organism-based, Hepacivirus hominis
[6] = Volume of distribution in rat at 2 mg/kg, iv by LC/MS/MS analysis; type: ADME, organism-based; parameters: dose 2 mg/kg, route intravenous; conditions: in vivo; outline: as §1
[7] = system: Hepatitis C virus; assay: Antiviral activity against Hepatitis C virus containing NS3/4a ps41 sequence by transient cell-base protease activity; type: functional, organism-based, Hepacivirus hominis; outline: as §2
[8] = Half life in dog at 2 mg/kg, iv by LC/MS/MS analysis; type: ADME, organism-based, Canis lupus familiaris; parameters: dose 2 mg/kg, route intravenous; conditions: in vivo
Outline: (§3)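 Fasted animals received an intravenous bolus in DMSO at 1.0 ml/kg (rat), 0.1 ml/kg (dog) or 0.1 ml/kg (rhesus), with n = 3. Blood was drawn into EDTA tubes, and plasma was separated by centrifugation and stored at −70°C. Drug was quantified by LC/MS/MS after protein precipitation.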

[9] = biological target: Serine protease 1 (Homo sapiens, UniProt P07477); assay: Inhibition of human Trypsin activity
Serine protease 1, sequence (P07477 whole entry): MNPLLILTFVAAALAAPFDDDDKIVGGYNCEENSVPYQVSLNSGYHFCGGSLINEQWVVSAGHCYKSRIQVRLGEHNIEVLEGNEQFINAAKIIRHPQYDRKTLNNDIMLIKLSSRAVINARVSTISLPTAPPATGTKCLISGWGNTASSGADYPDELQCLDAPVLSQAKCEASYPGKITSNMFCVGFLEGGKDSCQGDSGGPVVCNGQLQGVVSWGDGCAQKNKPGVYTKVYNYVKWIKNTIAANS

[10] = system: Hepatitis C virus; assay: Antiviral activity against Hepatitis C virus containing NS3/Q41R protease mutant activity by TaqMan-based assay; type: functional, organism-based, Hepacivirus hominis
[11] = biological target: Procathepsin L (Homo sapiens, UniProt P07711); assay: Inhibition of human Cathepsin L
Procathepsin L, sequence (P07711 whole entry): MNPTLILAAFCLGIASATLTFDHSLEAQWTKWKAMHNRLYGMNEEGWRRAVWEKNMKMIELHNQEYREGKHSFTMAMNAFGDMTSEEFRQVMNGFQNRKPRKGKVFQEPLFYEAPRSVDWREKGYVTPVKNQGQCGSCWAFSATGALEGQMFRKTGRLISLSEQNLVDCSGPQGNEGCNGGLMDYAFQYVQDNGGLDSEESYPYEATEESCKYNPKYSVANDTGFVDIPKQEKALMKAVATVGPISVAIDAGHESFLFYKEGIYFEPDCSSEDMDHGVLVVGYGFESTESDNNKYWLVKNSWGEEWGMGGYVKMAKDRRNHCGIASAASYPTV

[12] = Volume of distribution in rhesus monkey at 2 mg/kg, iv by LC/MS/MS analysis; type: ADME, organism-based, Macaca mulatta; parameters: dose 2 mg/kg, route intravenous; conditions: in vivo; outline: as §1
[13] = system: Hepatitis C virus; assay: Antiviral activity against Hepatitis C virus containing NS3/4a ps37 sequence by transient cell-base protease activity; type: functional, organism-based, Hepacivirus hominis; outline: as §2
[14] = AUC (0-24 hrs) in chimpanzee at 10 mg/kg, po by LC/MS/MS analysis; type: ADME, organism-based, Pan troglodytes; parameters: time < 24 hr, dose 10 mg/kg, route oral; conditions: plasma
Outline: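 Two HCV-uninfected chimpanzees (about 57 and 52 kg) drank the dose voluntarily in a chocolate milk vehicle (0.67 ml/kg). EDTA plasma was stored at −70°C and quantified by LC/MS/MS after protein precipitation.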

[15] = biological target: Chymotrypsin-like elastase family member 1 (Homo sapiens, UniProt Q9UNI1); assay: Inhibition of human Pancreatic elastase 1
Chymotrypsin-like elastase family member 1, sequence (Q9UNI1 whole entry): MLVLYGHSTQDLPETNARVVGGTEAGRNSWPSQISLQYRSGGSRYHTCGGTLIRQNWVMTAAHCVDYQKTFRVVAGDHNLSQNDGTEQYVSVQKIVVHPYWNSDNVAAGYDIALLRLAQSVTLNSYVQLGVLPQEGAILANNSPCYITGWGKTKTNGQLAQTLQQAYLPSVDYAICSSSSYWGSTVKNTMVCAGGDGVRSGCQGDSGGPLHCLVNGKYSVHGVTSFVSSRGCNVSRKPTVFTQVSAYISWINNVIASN

[16] = biological target: Cathepsin B (Homo sapiens, UniProt P07858); assay: Inhibition of human Cathepsin B
[17] = system: Pan troglodytes; assay: AUC in chimpanzee at 10 mg/kg, po from 0 to 24 hrs by LC/MS/MS analysis; conditions: in vivo
[18] = system: Hepatitis C virus; assay: Antiviral activity against Hepatitis C virus genotype 1b infected in […] cell by cell-based HCV replicon assay in presence of 50% normal human serum; type: functional, organism-based, Hepacivirus hominis
Outline: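 Stable genotype 1b (con1) replicon cell line HB1, assayed in the presence of 50% normal human serum.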

[19] = system: Hepatitis C virus; assay: Antiviral activity against Hepatitis C virus containing NS3/4a Con1 sequence by transient cell-base protease activity; type: functional, organism-based, Hepacivirus hominis
[20] = system: Hepatitis C virus; assay: Antiviral activity against Hepatitis C virus containing NS3/A156T protease mutant activity by TaqMan-based assay; type: functional, organism-based, Hepacivirus hominis
Outline: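 Panel of stable HCV replicon cell lines carrying NS3 protease mutations. Replicon RNA read out by a TaqMan-based assay, and EC50 values determined.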

[21] = biological target: T1, Chymase (Homo sapiens, UniProt P23946); assay: Inhibition of human Chymase
T1 sequence (P23946 whole entry): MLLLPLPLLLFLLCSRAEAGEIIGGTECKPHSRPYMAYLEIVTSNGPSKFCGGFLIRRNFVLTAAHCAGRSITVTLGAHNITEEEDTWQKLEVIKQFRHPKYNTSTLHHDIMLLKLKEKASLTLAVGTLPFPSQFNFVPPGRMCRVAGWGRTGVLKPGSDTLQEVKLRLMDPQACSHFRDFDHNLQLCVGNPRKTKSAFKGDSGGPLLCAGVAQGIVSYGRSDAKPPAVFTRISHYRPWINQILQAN

[22] = system: Hepatitis C virus genotype 1b; assay: Antiviral activity against Hepatitis C virus genotype 1b containing NS3/con1 protease mutant by TaqMan-based assay; conditions: subtype 1b
[23] = biological target: T2, Cathepsin F (Homo sapiens, UniProt Q9UBX1); assay: Inhibition of human Cathepsin F
T2 sequence (Q9UBX1 whole entry): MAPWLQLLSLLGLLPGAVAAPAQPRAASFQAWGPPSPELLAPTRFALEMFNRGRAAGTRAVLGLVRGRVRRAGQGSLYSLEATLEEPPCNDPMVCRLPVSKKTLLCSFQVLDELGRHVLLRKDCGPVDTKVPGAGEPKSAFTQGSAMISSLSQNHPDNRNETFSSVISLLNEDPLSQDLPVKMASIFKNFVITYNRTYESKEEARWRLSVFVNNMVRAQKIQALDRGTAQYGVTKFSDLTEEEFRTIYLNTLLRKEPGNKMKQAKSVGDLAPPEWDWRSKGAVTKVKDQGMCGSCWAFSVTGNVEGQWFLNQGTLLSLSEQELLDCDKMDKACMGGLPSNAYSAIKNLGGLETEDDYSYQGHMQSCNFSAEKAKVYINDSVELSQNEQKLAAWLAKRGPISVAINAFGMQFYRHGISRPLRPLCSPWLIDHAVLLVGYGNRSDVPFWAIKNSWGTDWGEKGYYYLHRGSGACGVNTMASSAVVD

[24] = biological target: T3, Cathepsin K (Homo sapiens, UniProt P43235); assay: Inhibition of human Cathepsin K
T3 sequence (P43235 whole entry): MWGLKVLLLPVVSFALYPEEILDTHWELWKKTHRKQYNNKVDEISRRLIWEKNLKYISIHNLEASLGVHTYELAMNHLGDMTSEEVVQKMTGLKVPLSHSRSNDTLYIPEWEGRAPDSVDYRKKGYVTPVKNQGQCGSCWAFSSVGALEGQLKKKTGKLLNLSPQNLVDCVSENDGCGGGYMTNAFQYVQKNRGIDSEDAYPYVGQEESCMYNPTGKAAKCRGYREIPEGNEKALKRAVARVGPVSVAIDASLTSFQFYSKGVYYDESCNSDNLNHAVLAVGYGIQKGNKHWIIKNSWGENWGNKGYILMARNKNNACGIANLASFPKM

[25] = Half life in rat at 2 mg/kg, iv by LC/MS/MS analysis; type: ADME, organism-based; parameters: dose 2 mg/kg, route intravenous; conditions: in vivo; outline: as §3
[26] = system: Hepatitis C virus; assay: Antiviral activity against Hepatitis C virus containing NS3/4a ps31 sequence by transient cell-base protease activity; type: functional, organism-based, Hepacivirus hominis; outline: as §2

CC[C@@H]1C[C@]1(NC(=O)[C@@H]1C[C@@H]2CN1C(=O)[C@H](C(C)(C)C)NC(=O)OCC(C)(C)CCCCc1cccc3c1CN(C3)C(=O)O2)C(=O)NS(=O)(=O)C1CC1 [VANIPREVIR]
clearance [1]: 18 mL/min/kg
EC50 [2]: 3.8 nM
AUC(0-t) at 24 h [3]: 1.2 µM·h
clearance [4]: 74 mL/min/kg
EC50 [5]: 15 nM
Vd [6]: 1.9 L/kg
EC50 [7]: 19 nM
half-life [8]: 1.2 h
IC50 [9]: > 10000 nM
EC50 [10]: 5.2 nM
IC50 [11]: > 10000 nM
Vd [12]: 0.4 L/kg
EC50 [13]: 6.5 nM
AUC(0-t) at 24 h [14]: 5.2 µM·h
IC50 [15]: > 10000 nM
IC50 [16]: > 10000 nM
AUC [17]: 5.2 µM·h
EC50 [18]: 13 nM
EC50 [19]: 4.1 nM
EC50 [20]: 200 nM
IC50 [21]: > 10000 nM
EC50 [22]: 1.6 nM
IC50 [23]: > 10000 nM
IC50 [24]: > 10000 nM
half-life [25]: 0.9 h
EC50 [26]: 3.4 nM
